Assay results of several laboratories.
Target: Serine/threonine-protein kinase DCLK1 (DCLK1, Homo sapiens, UniProt O15075)
Sequence (O15075 1-740, as in one of the studies): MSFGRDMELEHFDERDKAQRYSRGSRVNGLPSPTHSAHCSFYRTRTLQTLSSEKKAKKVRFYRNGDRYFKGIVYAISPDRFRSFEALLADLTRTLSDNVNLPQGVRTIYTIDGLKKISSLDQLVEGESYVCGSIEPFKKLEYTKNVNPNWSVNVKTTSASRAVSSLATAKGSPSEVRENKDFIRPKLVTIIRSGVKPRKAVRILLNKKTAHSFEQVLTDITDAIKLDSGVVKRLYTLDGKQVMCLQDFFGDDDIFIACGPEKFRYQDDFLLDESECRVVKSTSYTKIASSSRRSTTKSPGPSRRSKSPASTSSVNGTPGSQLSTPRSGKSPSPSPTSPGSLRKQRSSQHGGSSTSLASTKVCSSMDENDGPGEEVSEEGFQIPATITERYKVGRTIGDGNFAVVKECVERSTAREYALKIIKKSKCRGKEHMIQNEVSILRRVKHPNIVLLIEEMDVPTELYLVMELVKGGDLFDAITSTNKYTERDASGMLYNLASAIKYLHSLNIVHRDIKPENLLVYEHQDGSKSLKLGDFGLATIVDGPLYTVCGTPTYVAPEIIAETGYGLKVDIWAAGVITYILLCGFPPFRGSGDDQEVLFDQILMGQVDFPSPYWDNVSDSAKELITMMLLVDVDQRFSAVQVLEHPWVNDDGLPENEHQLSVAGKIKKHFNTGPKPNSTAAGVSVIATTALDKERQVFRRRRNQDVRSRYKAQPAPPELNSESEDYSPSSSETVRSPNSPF

C[C@@H]1CCN(c2nccc(-c3cnn4ncccc34)n2)C1  remaining binding (binding; competition with immobilised ligand; 1 µM): 84%
COc1cnc(Nc2cccc(S(N)(=O)=O)c2)nc1N1CCN(c2ccccc2)C(=O)C1  remaining binding (binding; competition with immobilised ligand; 1 µM): 83%
c1cncc(-c2cccc(Nc3nccc(NC4CCCCC4)n3)c2)c1  remaining binding (binding; competition with immobilised ligand; 10 µM): 92%
CC1=C(C#N)C(c2ccc3c(c2)c(NC(=O)c2ccccc2C)nn3C)C(C#N)=C(C)N1  remaining binding (cell-free assay; competition with immobilised ligand; 1 µM): 79%
CN(c1nccc(-c2cnn3ncccc23)n1)C1CC1  remaining binding (binding; 1 µM): 85%
C[C@@H]1CN(c2ccc3ncc(-c4ccc5[nH]nc(C6CC6)c5c4)n3n2)C[C@H](C)O1  remaining binding (binding; competition with immobilised ligand; 50 nM): 84%
CNC(=O)[C@@H]1CC[C@@H](n2c(-c3ccc4cnccc4c3)nc3ccc(C(=O)NCc4cccc(C(N)=O)c4)cc32)C1  remaining binding (binding; competition with immobilised ligand; 1 µM): 85%
CC(=O)Nc1c(C(C)=O)c(=O)n(C)c2nc(-c3ccc(Cl)cc3Cl)c(-c3ccc(Cl)cc3)cc12  remaining binding (cell-free assay; competition with immobilised ligand; 1 µM): 100%
CN(C)c1nccc(-c2cnc3ncccn23)n1  remaining binding (binding; competition with immobilised ligand; 1 µM): 61%
O=C(NCCCN1CCOCC1)c1ccc(Nc2nccc(-c3cc4ccccc4s3)n2)cc1  remaining binding (binding; competition with immobilised ligand; 1 µM): 88%
COc1cc(N2CCN(C)CC2)ccc1Nc1ncc2c(n1)N(C)c1ccccc1C(=O)N2CC(F)(F)F  remaining binding (binding; competition with immobilised ligand; 1 µM): < 10%
Cc1noc([C@H]2C[C@@H](c3ccc(C(F)(F)F)cc3)CN(C(=O)N3CCS(=O)(=O)C3)C2)n1  remaining binding (cell-free assay; competition with immobilised ligand; 1 µM): 75%
O=C(NCCCN1CCOCC1)c1ccc(Nc2ncc(Cl)c(-c3ccc(Cl)s3)n2)cc1  remaining binding (binding; competition with immobilised ligand; 1 µM): 56%
CN(C)c1ncc(F)c(-c2cnn3ncccc23)n1  remaining binding (binding; competition with immobilised ligand; 1 µM): 61%
CNCc1ccccc1-c1csc([C@H](C)Nc2nc(C)nc3cc(OC)c(OC)cc23)c1  remaining binding (cell-free assay; competition with immobilised ligand; 1 µM): 87%
N[C@@H]1CCN(c2nccc(-c3cnn4ncccc34)n2)C1  remaining binding (binding; competition with immobilised ligand; 1 µM): 70%
COCCOc1nc(-c2ccc(Cl)nc2)nc2c1CN(C(=O)c1ncn3ccccc13)CC2  remaining binding (cell-free assay; competition with immobilised ligand; 0.1 µM): 100%
O=C(Nc1c[nH]nc1C(=O)NC1CCNCC1)c1cc(F)cc(F)c1  remaining binding (binding; competition with immobilised ligand; 1 µM): 79%
CC(C)CC(=O)N1CCc2nc(-c3ccc(Br)cc3)nc(N(C)Cc3ccccc3)c2C1  remaining binding (cell-free assay; competition with immobilised ligand; 0.1 µM): 100%
CCN1CCN(Cc2ccc(C(=O)Nc3ccc(C)c(Oc4ccc5c(c4)CC(=O)N5)c3)cc2C(F)(F)F)CC1  remaining binding (binding; competition with immobilised ligand; 1 µM): 88%
COc1ccc2cc(OCC3(C(=O)O)CN(C(=O)c4ccc(F)cc4)C3)ccc2c1  remaining binding (cell-free assay; competition with immobilised ligand; 1 µM): 100%
Cc1cnn2ncc(-c3ccnc(N(C)C)n3)c2c1  remaining binding (binding; competition with immobilised ligand; 1 µM): 91%
N#Cc1ccccc1CSc1nnc2c(n1)[nH]c1ccccc12  remaining binding (binding; competition with immobilised ligand; 10 µM): 100%
O=C(c1ccc(Nc2ncc(Cl)c(-c3ccc(Cl)s3)n2)cc1)N1CCC(N2CCCC2)CC1  remaining binding (binding; competition with immobilised ligand; 1 µM): 69%
FC(F)(F)Oc1cccc(-c2cnc3ccc(-c4ccncc4)nn23)c1  remaining binding (cell-free assay; competition with immobilised ligand; 5 µM): 69%
F[C@@H]1CCN(c2nccc(-c3cnn4ncccc34)n2)C1  remaining binding (binding; competition with immobilised ligand; 1 µM): 82%
